ChEMBL document CHEMBL3992538, “Hybrids of thienopyrimidinones and thiouracils as anti-tubercular agents: SAR and docking studies” (Eur J Med Chem, 2017)
Values after ≈ are worked out from the molar mass of the structure shown.

Tests used:
[1] = tested on: Mycobacterium tuberculosis; assay: Antitubercular activity against dormant stage of Mycobacterium tuberculosis H37Ra ATCC 25177 infected in human THP1 cells after 12 days by nitrate reductase assay; type: functional; details: H37Ra ATCC 25177, 288 h
Outline: (§1)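 Ex vivo test of H37Ra in THP-1 cells by nitrate reductase assay, absorbance read at 540 nm. Active stage incubated 8 days and dormant stage 12 days. H37Ra (ATCC 25177) grown in M. pheli medium to OD 1.0 and subcultured once from -70°C stock.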

[2] = tested on: Mycobacterium tuberculosis; assay: Antitubercular activity against active stage of Mycobacterium tuberculosis H37Ra ATCC 25177 infected in human THP1 cells after 8 days by nitrate reductase assay; type: functional; details: H37Ra ATCC 25177, 192 h; outline: as §1
[3] = tested on: Mycobacterium tuberculosis; assay: Antitubercular activity against dormant stage of Mycobacterium tuberculosis H37Ra ATCC 25177 after 12 days by XTT reduction menadione assay; type: functional; details: H37Ra ATCC 25177, 288 h
Outline: (§2)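 M. tuberculosis H37Ra (ATCC 25177), grown to log phase (OD 1.0) in M. pheli medium from -70°C stock, subcultured once before inoculation. Incubation 8 days (active) or 12 days (dormant). XRMA read-out as absorbance at 470 nm.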

[4] = tested on: Mycobacterium tuberculosis; assay: Antitubercular activity against active stage of Mycobacterium tuberculosis H37Ra ATCC 25177 after 8 days by XTT reduction menadione assay; type: functional; details: H37Ra ATCC 25177, 192 h; outline: as §2
[5] = Cytotoxicity against human THP1 cells assessed as growth inhibition by MTT assay; type: cell-based; details: THP-1 cells
Outline: (§3)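 MTT assay in duplicate on THP-1 leukaemia, A549 lung adenocarcinoma, PANC-1 pancreatic adenocarcinoma and HeLa cervical carcinoma cells, all obtained from ECCC.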

[6] = Cytotoxicity against human A549 cells assessed as growth inhibition by MTT assay; type: cell-based; outline: as §3
[7] = Cytotoxicity against human PANC1 cells assessed as growth inhibition by MTT assay; type: cell-based; details: PANC-1 cells; outline: as §3
[8] = Cytotoxicity against human HeLa cells assessed as growth inhibition by MTT assay; type: cell-based; outline: as §3
[9] = Selectivity index, ratio of GI50 for human A549 cells to MIC for dormant stage of Mycobacterium tuberculosis H37Ra ATCC 25177 infected in human THP1 cells; type: toxicity, cell-based; details: read-out: Selectivity Index
Outline: (§4)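 Selectivity index is the cytotoxic GI50 against the named human cell line divided by the antimycobacterial value. Activity counted as specific when SI >10.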

[10] = Selectivity index, ratio of GI50 for human A549 cells to MIC for dormant stage of Mycobacterium tuberculosis H37Ra ATCC 25177; type: toxicity; details: read-out: Selectivity Index; outline: as §4
[11] = Selectivity index, ratio of GI50 for human PANC1 cells to MIC for dormant stage of Mycobacterium tuberculosis H37Ra ATCC 25177 infected in human THP1 cells; type: toxicity, cell-based; details: PANC-1 cells, read-out: Selectivity Index; outline: as §4
[12] = Selectivity index, ratio of GI50 for human PANC1 cells to MIC for dormant stage of Mycobacterium tuberculosis H37Ra ATCC 25177; type: toxicity; details: PANC-1 cells, read-out: Selectivity Index; outline: as §4
[13] = Selectivity index, ratio of GI50 for human HeLa cells to MIC for dormant stage of Mycobacterium tuberculosis H37Ra ATCC 25177 infected in human THP1 cells; type: toxicity, cell-based; details: read-out: Selectivity Index; outline: as §4
[14] = Selectivity index, ratio of GI50 for human HeLa cells to MIC for dormant stage of Mycobacterium tuberculosis H37Ra ATCC 25177; type: toxicity, cell-based; details: read-out: Selectivity Index; outline: as §4
[15] = Selectivity index, ratio of GI50 for human A549 cells to MIC for active stage of Mycobacterium tuberculosis H37Ra ATCC 25177 infected in human THP1 cells; type: toxicity, cell-based; details: read-out: Selectivity Index; outline: as §4
[16] = Selectivity index, ratio of GI50 for human A549 cells to MIC for active stage of Mycobacterium tuberculosis H37Ra ATCC 25177; type: toxicity; details: read-out: Selectivity Index; outline: as §4
[17] = Selectivity index, ratio of GI50 for human PANC1 cells to MIC for active stage of Mycobacterium tuberculosis H37Ra ATCC 25177 infected in human THP1 cells; type: toxicity, cell-based; details: PANC-1 cells, read-out: Selectivity Index; outline: as §4
[18] = Selectivity index, ratio of GI50 for human PANC1 cells to MIC for active stage of Mycobacterium tuberculosis H37Ra ATCC 25177; type: toxicity; details: PANC-1 cells, read-out: Selectivity Index; outline: as §4
[19] = Selectivity index, ratio of GI50 for human HeLa cells to MIC for active stage of Mycobacterium tuberculosis H37Ra ATCC 25177 infected in human THP1 cells; type: toxicity, cell-based; details: read-out: Selectivity Index; outline: as §4
[20] = Selectivity index, ratio of GI50 for human HeLa cells to MIC for active stage of Mycobacterium tuberculosis H37Ra ATCC 25177; type: toxicity, cell-based; details: read-out: Selectivity Index; outline: as §4

| SMILES | MIC [1] [µg/mL] | MIC [2] [µg/mL] | MIC [3] [µg/mL] | MIC [4] [µg/mL] | GI50 [5] [µg/mL] | GI50 [6] [µg/mL] | GI50 [7] [µg/mL] | GI50 [8] [µg/mL] | selectivity ratio [9] | selectivity ratio [10] | selectivity ratio [11] | selectivity ratio [12] | selectivity ratio [13] | selectivity ratio [14] | selectivity ratio [15] | selectivity ratio [16] | selectivity ratio [17] | selectivity ratio [18] | selectivity ratio [19] | selectivity ratio [20] |
| --- | --- | --- | --- | --- | --- | --- | --- | --- | --- | --- | --- | --- | --- | --- | --- | --- | --- | --- | --- | --- |
| Cc1ccc(-c2nc(S)nc(O)c2C#N)cc1 | > 30 | > 30 | > 30 | > 30 | 88.9 (≈ 365 µM) | 86.7 (≈ 356 µM) | > 100 | 67.6 (≈ 278 µM) | 3 | < 3 | > 3 | > 3 | 2 | 2 | < 3 | 3 | > 3 | > 3 | 2 | 2 |
| C#CCn1c(SCCCn2cnc3sc4c(c3c2=O)CCCC4)nc(-c2cc(OC)c(OC)c(OC)c2)c(C#N)c1=O | > 30 | > 30 | > 30 | > 30 | > 100 | > 100 | > 100 | 66.3 (≈ 110 µM) | > 3 | > 3 | > 3 | > 3 | – | 2 | > 3 | > 3 | > 3 | > 3 | 2 | 2 |
| CCCCCn1c(SCCCn2cnc3sc4c(c3c2=O)CCCC4)nc(-c2cc(OC)c(OC)c(OC)c2)c(C#N)c1=O | > 30 | > 30 | > 30 | > 30 | > 100 | > 100 | > 100 | 73 (≈ 115 µM) | > 3 | > 3 | > 3 | > 3 | 2 | 2 | > 3 | > 3 | > 3 | > 3 | 2 | 2 |
| CCCCCc1cc2c(=O)n(CCCSc3nc(-c4cc(OC)c(OC)c(OC)c4)c(C#N)c(=O)[nH]3)cnc2s1 | 9.8 (≈ 16.8 µM) | > 30 | 12.3 (≈ 21.1 µM) | > 30 | > 100 | > 100 | 72.8 (≈ 125 µM) | 75.8 (≈ 130 µM) | > 10 | > 8 | > 7 | > 6 | 8 | 6 | > 3 | > 3 | > 2 | > 2 | 3 | 3 |
| CCCCCCCc1cc2c(=O)n(CCSc3nc(-c4cc(OC)c(OC)c(OC)c4)c(C#N)c(=O)[nH]3)cnc2s1 | 13.6 (≈ 22.8 µM) | 11.1 (≈ 18.6 µM) | 17.1 (≈ 28.7 µM) | 11.1 (≈ 18.6 µM) | 88.1 (≈ 148 µM) | 79.7 (≈ 134 µM) | 72.6 (≈ 122 µM) | 75.4 (≈ 127 µM) | 6 | 5 | 5 | 4 | 6 | 4 | 7 | 7 | 6 | 7 | 7 | 7 |
| COc1cc(-c2nc(SCCCn3cnc4sc5c(c4c3=O)CCCC5)[nH]c(=O)c2C#N)cc(OC)c1OC | 26.1 (≈ 46.1 µM) | 28.8 (≈ 50.9 µM) | 23.4 (≈ 41.4 µM) | 25.4 (≈ 44.9 µM) | 97.6 (≈ 173 µM) | 91.4 (≈ 162 µM) | 52.8 (≈ 93.3 µM) | 55.7 (≈ 98.5 µM) | 3 | 4 | 2 | 2 | 2 | 2 | 3 | 4 | 2 | 2 | 2 | 2 |
| CC(=O)O[C@H]1C(=O)[C@@]2(C)[C@H]([C@H](OC(=O)c3ccccc3)[C@]3(O)C[C@H](OC(=O)[C@H](O)[C@@H](NC(=O)c4ccccc4)c4ccccc4)C(C)=C1C3(C)C)[C@]1(OC(C)=O)CO[C@@H]1C[C@@H]2O [PACLITAXEL] | – | – | – | – | – | – | 0.128 (≈ 0.15 µM) | – | – | – | – | – | – | – | – | – | – | – | – | – |
| CCCCCCCc1cc2c(=O)n(CCCSc3nc(-c4cc(OC)c(OC)c(OC)c4)c(C#N)c(=O)[nH]3)cnc2s1 | 6.91 (≈ 11.3 µM) | > 30 | 7.6 (≈ 12.5 µM) | > 30 | 68.2 (≈ 112 µM) | 90.5 (≈ 148 µM) | > 100 | 76.1 (≈ 125 µM) | 13 | 12 | > 14 | > 13 | 11 | 10 | < 3 | 3 | 3 | 3 | 3 | 3 |
| CO[C@H]1/C=C/O[C@@]2(C)Oc3c(C)c(O)c4c(O)c(c(/C=N/N5CCN(C)CC5)c(O)c4c3C2=O)NC(=O)/C(C)=C\C=C\[C@H](C)[C@H](O)[C@@H](C)[C@@H](O)[C@@H](C)[C@H](OC(C)=O)[C@@H]1C [RIFAMPIN] | 0.75 (≈ 0.911 µM) | 0.51 (≈ 0.62 µM) | 0.48 (≈ 0.583 µM) | 0.41 (≈ 0.498 µM) | 0.14 (≈ 0.17 µM) | – | – | – | – | 208 | – | 208 | – | 208 | 196 | 244 | 196 | 244 | 196 | 244 |
